# From ChEMBL document CHEMBL4406825, “Design, synthesis and preliminary bioactivity evaluations of 8-hydroxyquinoline derivatives as matrix metalloproteinase (MMP) inhibitors” (Eur J Med Chem, 2019)
# Calls of active or inactive are those of the source. No cut-off for these calls is given here.
# Experiments:
# [1] = target: T1, 72 kDa type IV collagenase (Homo sapiens, UniProt P08253); experiment: Inhibition of recombinant human MMP2 at 10 uM using thiopeptide as substrate preincubated for 30 mins followed by substrate addition and measured every min for 20 mins by colorimetric assay relative to control
# Procedure, shortened: (§1)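 Colorimetric kit assay: human recombinant enzyme plus inhibitor in assay buffer for 30 min at 37 °C, then chromogenic MMP substrate added; A412 recorded each minute over 20 min. Enzyme-free blanks and inhibitor-free controls included.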
# Target sequence in this assay (P08253 110-660 limits assumed): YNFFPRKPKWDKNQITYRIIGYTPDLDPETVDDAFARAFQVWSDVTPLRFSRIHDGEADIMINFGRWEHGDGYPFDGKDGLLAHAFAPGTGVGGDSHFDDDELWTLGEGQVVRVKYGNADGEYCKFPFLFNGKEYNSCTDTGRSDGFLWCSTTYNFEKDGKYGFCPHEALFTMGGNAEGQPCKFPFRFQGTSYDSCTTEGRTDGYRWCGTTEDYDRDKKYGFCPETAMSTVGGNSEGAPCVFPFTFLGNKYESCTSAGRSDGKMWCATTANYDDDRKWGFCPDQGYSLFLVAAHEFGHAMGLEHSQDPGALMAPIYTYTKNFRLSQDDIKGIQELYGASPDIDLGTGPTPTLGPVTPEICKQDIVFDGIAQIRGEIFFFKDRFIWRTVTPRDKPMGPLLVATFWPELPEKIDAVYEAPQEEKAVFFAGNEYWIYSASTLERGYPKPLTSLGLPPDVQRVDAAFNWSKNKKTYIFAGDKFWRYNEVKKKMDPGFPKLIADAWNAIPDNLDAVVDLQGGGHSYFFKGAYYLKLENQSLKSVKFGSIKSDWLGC
# [2] = target: T2, Matrix metalloproteinase-9 (Homo sapiens, UniProt P14780); experiment: Inhibition of recombinant human MMP9 at 10 uM using thiopeptide as substrate preincubated for 30 mins followed by substrate addition and measured every min for 20 mins by colorimetric assay relative to control; procedure, shortened: as §1
# [3] = target: T1, 72 kDa type IV collagenase; experiment: Inhibition of recombinant human MMP2 using thiopeptide as substrate preincubated for 30 mins followed by substrate addition and measured every mins for 20 min by colorimetric assay
# Target sequence in this assay (P08253 whole entry): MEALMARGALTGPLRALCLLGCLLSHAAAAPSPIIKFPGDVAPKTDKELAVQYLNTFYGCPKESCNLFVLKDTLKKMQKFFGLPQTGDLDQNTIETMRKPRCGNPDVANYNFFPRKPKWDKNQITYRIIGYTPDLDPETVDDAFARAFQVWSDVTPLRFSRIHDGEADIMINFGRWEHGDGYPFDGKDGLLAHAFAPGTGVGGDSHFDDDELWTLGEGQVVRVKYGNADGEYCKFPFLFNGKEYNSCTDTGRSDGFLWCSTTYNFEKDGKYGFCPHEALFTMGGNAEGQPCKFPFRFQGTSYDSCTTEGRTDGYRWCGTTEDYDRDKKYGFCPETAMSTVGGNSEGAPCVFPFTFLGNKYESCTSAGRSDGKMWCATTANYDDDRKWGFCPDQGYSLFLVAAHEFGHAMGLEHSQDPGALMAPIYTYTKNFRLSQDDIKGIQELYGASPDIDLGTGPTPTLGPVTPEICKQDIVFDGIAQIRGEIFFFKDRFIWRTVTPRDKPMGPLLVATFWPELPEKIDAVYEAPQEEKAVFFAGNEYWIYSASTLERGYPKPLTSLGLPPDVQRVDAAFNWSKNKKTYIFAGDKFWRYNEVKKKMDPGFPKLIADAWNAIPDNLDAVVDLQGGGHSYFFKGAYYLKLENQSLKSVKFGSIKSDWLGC
# [4] = target: T2, Matrix metalloproteinase-9; experiment: Inhibition of recombinant human MMP9 using thiopeptide as substrate preincubated for 30 mins followed by substrate addition and measured every min for 20 mins by colorimetric assay
# HL-60 = experiment: Antiproliferative activity against human HL60 cells assessed as reduction in cell viability incubated for 48 hrs by MTT assay; format: functional, cell-based; settings: HL-60, 48 h
# Procedure, shortened: (§2)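 Cells grown in RPMI1640 with 10% FBS at 37°C, 5% CO2; seeded at 4000-5000 cells/well for 8 h, then exposed to a range of compound concentrations for 48 h. MTT added for 4 h, formazan dissolved in DMSO, absorbance at 570 nm; IC50 calculated from inhibition ratios.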
# K562 = experiment: Antiproliferative activity against human K562 cells assessed as reduction in cell viability incubated for 48 hrs by MTT assay; format: functional, cell-based; settings: K562, 48 h; procedure, shortened: as §2
# KG-1 = experiment: Antiproliferative activity against human KG1 cells assessed as reduction in cell viability incubated for 48 hrs by MTT assay; format: functional, cell-based; settings: KG-1, 48 h; procedure, shortened: as §2
# A549 [5] = experiment: Antiproliferative activity against human A549 cells assessed as reduction in cell viability incubated for 48 hrs by MTT assay; format: functional, cell-based; settings: A549, 48 h; procedure, shortened: as §2
# PC-3 = experiment: Antiproliferative activity against human PC3 cells assessed as reduction in cell viability incubated for 48 hrs by MTT assay; format: functional, cell-based; settings: PC-3, 48 h; procedure, shortened: as §2
# MCF7 = experiment: Antiproliferative activity against human MCF7 cells assessed as reduction in cell viability incubated for 48 hrs by MTT assay; format: functional, cell-based; settings: MCF7, 48 h; procedure, shortened: as §2
# HUVEC [6] = experiment: Cytotoxicity against HUVEC assessed as reduction in cell viability incubated for 48 hrs by MTT assay; format: cell-based; settings: Homo sapiens; procedure, shortened: as §2
# A549 [7] = experiment: Inhibition of cell migration in human A549 cells incubated for 24 hrs by crystal violet staining based transwell migration assay; format: functional
# Procedure, shortened: (§3)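 A549 cells pretreated 24 h with compound (1, 5, 10 µM), harvested into serum-free RPMI1640; 30,000 cells placed in upper transwell chamber, lower chamber RPMI1640 + 10% FBS as chemoattractant. Migration 24 h at 37°C, 5% CO2; cells fixed MeOH/acetic acid (3:1), upper side wiped, underside stained 0.1% crystal violet and counted. Three repeats, mean ± SEM.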
# A549 [8] = experiment: Inhibition of cell invasion in human A549 cells incubated for 24 hrs by crystal violet staining based matrigel migration assay; format: functional
# Procedure, shortened: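 As the migration setup but membrane precoated with matrigel (1:10 diluted) for 2 h at 37°C: A549 pretreated 24 h at 1, 5, 10 µM, 30,000 cells in serum-free medium above, 10% FBS below, 24 h, then fixing, 0.1% crystal violet staining and counting. Three repeats, mean ± SEM.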
# HUVEC [9] = experiment: Antiangiogenic activity in HUVEC assessed as inhibition of tuber formation at 10 uM incubated for 24 hrs by matrigel-based inverted microscopy; format: functional, cell-based; settings: Homo sapiens
# Procedure, shortened: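 HUVEC treated with compound for 24 h in serum-free RPMI1640, harvested and layered onto undiluted matrigel polymerized 2 h at 37°C; after 6 h cell organization examined by inverted microscope, with mesh number counted as the angiogenesis read-out. Tested at 10 µM.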
# A549 [10] = experiment: Induction of apoptosis in human A549 cells assessed as viable cells at 1 uM incubated for 48 hrs by annexin V FITC and propidium iodide based flow cytometry (reference value: 94.7 %); format: functional; settings: A549, 48 h, read-out: Activity
# Procedure, shortened: (§4)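 A549 cells (1×10^5 cells/mL) treated 48 h at 0, 1, 5 or 10 µM; harvested, washed in cold PBS, resuspended in binding buffer with annexin V-FITC and PI, 15 min at room temperature in the dark, then analysed by flow cytometry.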
# A549 [11] = experiment: Induction of apoptosis in human A549 cells assessed as early apoptotic cells at 1 uM incubated for 48 hrs by annexin V FITC and propidium iodide based flow cytometry (reference value: 2.15 %); format: functional; procedure, shortened: as §4
# A549 [12] = experiment: Induction of apoptosis in human A549 cells assessed as late apoptotic cells at 1 uM incubated for 48 hrs by annexin V FITC and propidium iodide based flow cytometry (reference value: 3.11 %); format: functional; procedure, shortened: as §4
# A549 [13] = experiment: Induction of apoptosis in human A549 cells assessed as necrotic cells at 1 uM incubated for 48 hrs by annexin V FITC and propidium iodide based flow cytometry (reference value: 0.02 %); format: functional; procedure, shortened: as §4
# A549 [14] = experiment: Induction of apoptosis in human A549 cells assessed as viable cells at 5 uM incubated for 48 hrs by annexin V FITC and propidium iodide based flow cytometry (reference value: 94.7 %); format: functional; settings: A549, 48 h, read-out: Activity; procedure, shortened: as §4
# A549 [15] = experiment: Induction of apoptosis in human A549 cells assessed as early apoptotic cells at 5 uM incubated for 48 hrs by annexin V FITC and propidium iodide based flow cytometry (reference value: 2.15 %); format: functional; procedure, shortened: as §4
# A549 [16] = experiment: Induction of apoptosis in human A549 cells assessed as late apoptotic cells at 5 uM incubated for 48 hrs by annexin V FITC and propidium iodide based flow cytometry (reference value: 3.11 %); format: functional; procedure, shortened: as §4
# A549 [17] = experiment: Induction of apoptosis in human A549 cells assessed as necrotic cells at 5 uM incubated for 48 hrs by annexin V FITC and propidium iodide based flow cytometry (reference value: 0.02 %); format: functional; procedure, shortened: as §4
# A549 [18] = experiment: Induction of apoptosis in human A549 cells assessed as viable cells at 10 uM incubated for 48 hrs by annexin V FITC and propidium iodide based flow cytometry (reference value: 94.7 %); format: functional; settings: A549, 48 h, read-out: Activity; procedure, shortened: as §4
# A549 [19] = experiment: Induction of apoptosis in human A549 cells assessed as early apoptotic cells at 10 uM incubated for 48 hrs by annexin V FITC and propidium iodide based flow cytometry (reference value: 2.15 %); format: functional; procedure, shortened: as §4
# A549 [20] = experiment: Induction of apoptosis in human A549 cells assessed as late apoptotic cells at 10 uM incubated for 48 hrs by annexin V FITC and propidium iodide based flow cytometry (reference value: 3.11 %); format: functional; procedure, shortened: as §4
# A549 [21] = experiment: Induction of apoptosis in human A549 cells assessed as necrotic cells at 10 uM incubated for 48 hrs by annexin V FITC and propidium iodide based flow cytometry (reference value: 0.02 %); format: functional; procedure, shortened: as §4
# A549 [22] = experiment: Down regulation of MMP2 expression in human A549 cells incubated for 24 hrs by Western blot analysis; format: functional, cell-based
# Procedure, shortened: (§5)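 A549 cells treated 24 h at 1, 5 and 10 µM; lysates run on SDS-PAGE, transferred to PVDF, blocked in 10% dry milk/TBST, probed with rabbit anti-MMP-2, anti-MMP-9 or anti-GAPDH, then secondary antibodies and imaged.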
# A549 [23] = experiment: Down regulation of MMP9 expression in human A549 cells incubated for 24 hrs by Western blot analysis; format: functional, cell-based; procedure, shortened: as §5
# [24] = target: T1, 72 kDa type IV collagenase; experiment: Inhibition of MMP2 in human A549 cells assessed as decrease in gelatin digestion incubated for 24 hrs by coomassie brilliant blue staining-based zymographic assay; format: cell-based
# Procedure, shortened: (§6)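 A549 cells treated 24 h at 1, 5, 10 µM; culture supernatants electrophoresed on gelatin-containing SDS-PAGE, gels washed three times in 0.25% triton, then incubated 48 h at 37°C in 50 mM Tris-HCl pH 7.5 with 0.15 M NaCl, 5 mM CaCl2, 0.05% NaN3 to reveal gelatinolytic activity.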
# Target sequence in this assay (P08253 110-660 limits assumed): as the sequence (P08253 110-660 limits assumed) above
# [25] = target: T2, Matrix metalloproteinase-9; experiment: Inhibition of MMP9 in human A549 cells assessed as decrease in gelatin digestion incubated for 24 hrs by coomassie brilliant blue staining-based zymographic assay; format: cell-based; procedure, shortened: as §6
# A549 [26] = experiment: Inhibition of cell migration in human A549 cells at 1 to 10 uM incubated for 24 hrs by crystal violet staining based transwell migration assay; format: functional; procedure, shortened: as §3
# [27] = target: T2, Matrix metalloproteinase-9; experiment: Inhibition of recombinant human MMP9 at 25 uM using thiopeptide as substrate preincubated for 30 mins followed by substrate addition and measured every min for 20 mins by colorimetric assay relative to control
# [28] = target: T2, Matrix metalloproteinase-9; experiment: Inhibition of recombinant human MMP9 at 50 uM using thiopeptide as substrate preincubated for 30 mins followed by substrate addition and measured every min for 20 mins by colorimetric assay relative to control
# [29] = target: MMP-2/MMP-9 (Homo sapiens) (UniProt P08253+P14780); experiment: Selectivity ratio of IC50 for inhibition of recombinant human MMP9 to IC50 for inhibition of recombinant human MMP2
# T2 sequence (P14780 whole entry): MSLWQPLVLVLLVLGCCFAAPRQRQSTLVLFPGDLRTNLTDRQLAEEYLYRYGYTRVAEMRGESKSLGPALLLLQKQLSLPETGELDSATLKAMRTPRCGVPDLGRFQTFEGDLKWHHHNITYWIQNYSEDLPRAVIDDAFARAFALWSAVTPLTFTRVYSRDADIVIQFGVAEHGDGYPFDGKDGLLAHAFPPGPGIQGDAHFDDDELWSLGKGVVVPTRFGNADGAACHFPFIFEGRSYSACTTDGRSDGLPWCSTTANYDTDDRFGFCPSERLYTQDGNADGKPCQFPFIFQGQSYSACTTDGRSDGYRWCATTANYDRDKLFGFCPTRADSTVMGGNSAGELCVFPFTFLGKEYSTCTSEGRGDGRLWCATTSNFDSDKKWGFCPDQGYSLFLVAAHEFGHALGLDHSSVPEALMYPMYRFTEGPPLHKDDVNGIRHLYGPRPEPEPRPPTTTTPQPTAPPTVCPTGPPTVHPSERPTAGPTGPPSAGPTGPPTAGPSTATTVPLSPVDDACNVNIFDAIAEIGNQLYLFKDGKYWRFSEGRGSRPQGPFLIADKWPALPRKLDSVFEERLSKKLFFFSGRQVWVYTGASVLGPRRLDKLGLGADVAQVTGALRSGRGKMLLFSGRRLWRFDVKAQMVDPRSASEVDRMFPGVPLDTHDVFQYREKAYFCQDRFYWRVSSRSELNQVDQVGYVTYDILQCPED
SMILES,inhibition [1] [%],inhibition [2] [%],IC50 [3] [µM],IC50 [4] [µM],IC50 (HL-60) [µM],IC50 (K562) [µM],IC50 (KG-1) [µM],IC50 (A549 [5]) [µM],IC50 (PC-3) [µM],IC50 (MCF7) [µM],IC50 (HUVEC [6]) [µM],inhibition (A549 [8]),inhibition (HUVEC [9]),viability at 1 µM (A549 [10]) [%],Activity (A549 [11]) [%],Activity (A549 [12]) [%],Activity (A549 [13]) [%],viability at 5 µM (A549 [14]) [%],Activity (A549 [15]) [%],Activity (A549 [16]) [%],other results
O=C(CCCCCNCc1cc(Cl)c2cccnc2c1O)Nc1ccccc1,100,100,0.7,0.66,1.8,2.3,2.3,11,8.3,4.6,> 50,Dose-dependent effect,Active,75.8,16.4,7.81,0.031,73.1,17.1,9.75,inhibition (A549 [7]): Dose-dependent effect; Activity (A549 [17]): 0.029%; viability at 10 µM (A549 [18]): 72.3%; Activity (A549 [19]): 21%; Activity (A549 [20]): 6.54%; Activity (A549 [21]): 0.14%; Activity (A549 [22]): Dose-dependent effect; Activity (A549 [23]): Dose-dependent effect; inhibition [24]: Dose-dependent effect; inhibition [25]: Dose-dependent effect
Cc1[nH]c2ccccc2c1CCNC(=O)CCCNCc1cc(Cl)c2cccnc2c1O,68.8,100,0.81,1.3,4,1.8,0.69,6.4,22,7.8,> 50,Dose-dependent effect,Active,74.9,16,9.15,0,64.4,29.4,6.17,Activity (A549 [17]): 0.027%; viability at 10 µM (A549 [18]): 62.5%; Activity (A549 [19]): 32.5%; Activity (A549 [20]): 4.97%; Activity (A549 [21]): 0.46%; Activity (A549 [22]): Dose-dependent effect; Activity (A549 [23]): Dose-dependent effect; inhibition [24]: Dose-dependent effect; inhibition [25]: Dose-dependent effect; inhibition (A549 [26]): Active
CN(CCCCCC(=O)Nc1ccc(O)c2ncccc12)c1ccccc1,59.5,35.3,6.2,> 10,,,,,,,,,,,,,,,,,inhibition [27]: 22%; inhibition [28]: 26%; Ratio IC50 [29]: > 7
CN(CCCCC(=O)Nc1ccc(O)c2ncccc12)c1ccccc1,57.5,22.2,7.5,> 10,,,,,,,,,,,,,,,,,inhibition [27]: 15%; inhibition [28]: 35%; Ratio IC50 [29]: > 7
